In publication PMC6001651 (International Journal of Biological Sciences, 2018):
Where no end group is shown, it is not given here.

How the values were obtained:
[1] = Circular dichroism; format: physicochemical; settings: 100 µM peptide, 20 °C
In short: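 Test compound at 100 µM was dissolved in 10 mM ammonium acetate or in 50% TFE (v/v in 10 mM ammonium acetate) and read in a 1-mm cuvette. Spectra covered 190–260 nm at 20 °C, with three accumulations, 200 nm/min scan speed, 1 nm bandwidth and 0.5 nm data pitch. % α-helix was estimated by K2D on DichroWeb.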

[2] = Stability in serum; format: in vitro ADME; settings: 10% FBS in RPMI-1640, 37 °C
In short: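 Test compound at 50 μM was incubated in RPMI-1640 with 10% FBS at 37 °C for 24 h. Every 4 h, an aliquot was mixed with two volumes of 96% ethanol, held at 4 °C for 15 min and spun at 18,000× g for 2 min. Supernatants were analysed by RP-HPLC and MALDI-TOF. % remaining was the peak area relative to a serum-free stock; three independent experiments, mean ± s.d.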

[3] = test system: S. aureus (NCTC 10788); test: Antimicrobial assay; format: cell-based
In short: (§1)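 Each organism was grown in Mueller-Hinton broth, and 10^5 CFU/mL were exposed to test compound at 1–512 μM in two-fold dilutions. Plates were incubated at 37 °C in humidified air for 16–24 h. For MBC, 20 µL from each well was plated on Mueller-Hinton agar. MBC was the lowest concentration giving no colonies.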

[4] = test system: E. coli (NCTC 10418); test: Antimicrobial assay; format: cell-based
In short: as §1

[5] = test system: C. albicans (NCTC 1467); test: Antimicrobial assay; format: cell-based
In short: as §1

[6] = test system: methicillin-resistant S. aureus (MRSA; ATCC 12493); test: Antimicrobial assay; format: cell-based
In short: as §1

[7] = test system: P. aeruginosa (ATCC 27853); test: Antimicrobial assay; format: cell-based
In short: as §1

[8] = test system: E. faecalis (NCTC 12697); test: Antimicrobial assay; format: cell-based
In short: as §1

[9] = test system: all the microorganisms that we examined; test: Antimicrobial assays, summary over all microorganisms examined; format: cell-based
In short: as §1

[10] = test system: S. aureus biofilm; format: cell-based
[11] = test system: P. aeruginosa biofilm; format: cell-based
[12] = test system: biofilm formation by S. aureus and P. aeruginosa; format: cell-based
[13] = test system: non-small cell lung cancer H157; test: MTT anti-cancer assay; format: cell-based, human; settings: H157, 24 h
In short: (§2)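 Cells were seeded at 5000/well, grown 24 h at 37 °C in 5% CO2, then serum-starved for 6 h. Test compound at ten-fold concentrations from 10^-4 to 10^-9 M in serum-free medium was added for 24 h. MTT (5 mg/ml solution) was added for 4–6 h, formazan was dissolved in DMSO and OD was read at 550 nm. IC50 came from normalised curves; three independent experiments, mean ± s.d.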

[14] = test system: melanocyte MDA-MB-435S; test: MTT anti-cancer assay; format: cell-based, human; settings: MBD-MB-435S, 24 h
In short: as §2

[15] = test system: human prostate carcinoma PC-3; test: MTT anti-cancer assay; format: cell-based; settings: PC-3, 24 h
In short: as §2

[16] = test system: human glioblastoma astrocytoma U251MG; test: MTT anti-cancer assay; format: cell-based; settings: U251-MG, 24 h
In short: as §2

[17] = test system: human breast cancer MCF-7; test: MTT anti-cancer assay; format: cell-based; settings: MCF-7, 24 h
In short: as §2

[18] = test system: normal human microvessel endothelial cells HMEC-1; test: MTT assay on normal cells; format: cell-based
In short: as §2

[19] = test system: five diverse human cancer cell lines; test: MTT anti-cancer assay, summary over five cancer cell lines; format: cell-based; settings: read-out: IC50s over the cancer cell lines
In short: as §2

[20] = Haemolysis assay; format: cell-based; settings: horse erythrocytes, 2% suspension
In short: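 A 2% horse erythrocyte suspension in PBS was incubated with test compound at 1–512 μM for 2 h at 37 °C, with PBS and 1% Triton X-100 as controls. After centrifugation at 900× g for 5 min, supernatant absorbance was read at 550 nm. HC50 was calculated from normalised curves.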

RKKRRQRRRLNLKALLAVAKKIL-NH2 [tMP-C]
% α-helix 10 mM NH4AC ([1]; 10 mM NH4AC buffer): 9% | % α-helix 50% TFE (v/v) ([1]; 50% TFE in 10 mM NH4AC): 28% | serum stability (in words) [2]: poor serum stability | MBC [3]: 4 µM | MIC [3]: 4 µM | MBC [4]: 2 µM | MIC [4]: 2 µM | MBC [5]: 2 µM | MIC [5]: 2 µM | MBC [6]: 8 µM | MIC [6]: 4 µM | MBC [7]: 4 µM | MIC [7]: 4 µM | MBC [8]: 16 µM | MIC [8]: 8 µM | MIC and MBC values [9]: at most 16 µM | MBIC ([10]; S. aureus biofilm formation): 32 µM | MBEC ([10]; S. aureus existing biofilm): 256 µM | MBIC ([11]; P. aeruginosa biofilm formation): 8 µM | MBEC ([11]; P. aeruginosa existing biofilm): 128 µM | maximum MBIC [12]: 32 µM | IC50 [13]: 2.79 µM | IC50 [14]: 3.86 µM | IC50 [15]: 3.86 µM | IC50 [16]: 3.36 µM | IC50 [17]: 3.7 µM | inhibitory effect ([18]; HMEC-1, concentration of 10 µM): 60% | IC50 ([18]; HMEC-1 normal cells, 24 h, MTT): 9.18 µM | IC50 [19]: < 4 µM | HC50 at 2 h [20]: 77.9 µM
